# Source: PubChem BioAssay
# Hits are enriched below; roughly 2.3% of the tested compounds scored in any of these assays.
# OXTR ag = human OXTR agonists, primary screen, fluorescence, CHO-OTR cells, Fluo-8 calcium; Oxytocin receptor (Homo sapiens), P30559; Fluo-8 calcium fluorescence; normalized: DMSO 0%, oxytocin 100%; activation, % at 3 µM; 320,000 compounds, 0.32% hits;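 active means activation above the mean of all tested compounds plus 3 SD, cutoff set per screening run, cut at about 20% in these data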;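 further: peak over basal fluorescence ratio from a 100 s FLIPR kinetic read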
# Target sequence (P30559 whole entry, looked up): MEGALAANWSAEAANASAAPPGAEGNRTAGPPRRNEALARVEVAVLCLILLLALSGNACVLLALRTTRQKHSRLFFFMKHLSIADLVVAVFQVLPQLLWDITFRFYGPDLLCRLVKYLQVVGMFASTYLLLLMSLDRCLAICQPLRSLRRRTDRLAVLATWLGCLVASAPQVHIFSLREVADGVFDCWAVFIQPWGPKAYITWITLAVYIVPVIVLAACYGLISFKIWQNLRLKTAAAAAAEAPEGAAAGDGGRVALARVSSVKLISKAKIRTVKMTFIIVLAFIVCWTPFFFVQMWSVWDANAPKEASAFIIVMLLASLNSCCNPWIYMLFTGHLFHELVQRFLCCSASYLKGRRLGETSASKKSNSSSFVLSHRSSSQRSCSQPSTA
# V1R ag counter = agonists of human V1a receptor, primary screen, counter-screen for OXTR agonist project, fluorescence, CHO-V1R cells; Fluo-8 calcium fluorescence, agonist mode; 0% DMSO, 100% 3 nM vasopressin; activation, % at 3 µM; Vasopressin V1a receptor (Homo sapiens), P37288; 320,000 compounds, 0.25% hits;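 active means activation above the mean activation of all tested compounds plus 3 SD, per screening run, cut at about 20% in these data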;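 further: signal is peak over basal fluorescence ratio across a 100 second FLIPR read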
# OXTR potentiator = human OXTR potentiators, primary screen, fluorescence, CHO-OTR cells, Fluo-8 calcium. Oxytocin receptor (Homo sapiens), P30559. 320,000 compounds, 0.061% hits. Fluo-8 calcium fluorescence, potentiator mode; 0% = oxytocin EC15, 100% = EC100. activation, % at 3 µM;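 active means activation above that plate's cutoff, the mean activation of tested compounds plus 3 SD, cut at about 6.6% in these data, passing the limit was not always enough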;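 further: 100% uses oxytocin at 75 nM as the full agonist control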
#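 Material: human OTR in CHO cells. Compound: 3.0 µM, one dose. Timing: compound 6 min at room temperature before oxytocin, 100 s read. Evaluation: % activation of max/min ratio relative to oxytocin controls. Replication: single well per compound, singlicate. Signal: Fluo-8 calcium dye fluorescence.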
# TAAR1 ag = human TAAR1 agonists, primary screen, Fluo-8 calcium fluorescence, CHO RD-HGA16 cells; Trace amine-associated receptor 1 (Homo sapiens), Q96RJ0; vehicle wells 0%, saturating PEA agonist 100%; activation, % at 3 µM; 360,000 compounds, 0.99% hits; AID 624467, 2012;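 active means activation above the mean activation of all test compounds in the run plus 3 SD, cut at about 38% in these data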
#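 test system = CHO RD-HGA16 cells carrying human TAAR1 plus Gα16 | schedule = 17-24 h seeding, 75 min 37 °C dye, 30 min RT | compound dosing = 3 µM single concentration | control set = DMSO and PEA EC100 | replicates = n 1 | signal = Fluo-8 fluorescence, 5 s baseline then 140 s kinetic read | measure = percent activation vs PEA EC100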
# TAAR1 antag = human TAAR1 antagonists, primary screen, Fluo-8 calcium fluorescence, CHO RD-HGA16 cells. Trace amine-associated receptor 1 (Homo sapiens), Q96RJ0. antagonist. inhibition, % at 3 µM. 360,000 compounds, 1.5% hits. AID 624466, 2012;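 active means inhibition above a per-plate cutoff, the mean inhibition of test compounds on that plate plus 3 SD, cut at about 49% in these data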;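 further: 0% = DMSO plus EC80 beta-PEA response and 100% = DMSO alone without agonist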
#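 Material: RD-HGA16 CHO cells with stable hTAAR1 and Gα16; Dosing: single nominal final test compound concentration of 3 µM; Schedule: seeding 17-24 h prior, 75-min 37 °C, 30-min RT dye loading; Detection: kinetic Fluo-8 calcium fluorescence measurement; Measure: % inhibition from peak post-agonist over basal fluorescence ratio; Benchmarks: vehicle and agonist controls.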
# TAAR1 ag conf = human TAAR1 agonists, retest of hits, confirmation, Fluo-8 calcium fluorescence, CHO RD-HGA16 cells | shares compounds with TAAR1 ag | scaled: DMSO 0%, maximal phenethylamine 100% | activation, % at 3 µM | 2,400 compounds, 82% hits | AID 651783, 2012;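 active means activation above a cutoff set at the run's mean compound activation plus 3 SD, cut at about 39% in these data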
# Ga16 nonsel ag = nonselective calcium mobilization agonists, CHO-Ga16 cells, counter-screen for hTAAR1 agonist project, cell-based, fluorescence, CHO-Ga16 parental line; 2,400 compounds, 50% hits; shares compounds with TAAR1 ag; activation, % at 3 µM; Fluo-8 calcium fluorescence; normalized to maximal ATP response, DMSO zero; AID 651787, 2012;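 active means activation above the run cutoff, the mean activation over all tested wells plus 3 SD, cut at about 12% in these data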;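 further: 0% = DMSO wells and 100% = maximal ATP response on the peak over basal ratio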
# TAAR1 desens = TAAR1 desensitization by agonist hits, confirmation, counter-screen for TAAR1 agonist project, cell-based, fluorescence, tachyphylaxis; shares compounds with TAAR1 ag; CHO RD-HGA16 hTAAR1, Fluo-8 calcium, beta-PEA response inhibition; inhibition, % at 3 µM; 2,400 compounds, 46% hits; AID 651951, 2012;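 active means inhibition above the run cutoff, the mean inhibition of all test compounds plus 3 SD, cut at about 49% in these data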;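 further: beta-PEA stimulus applied at its EC80; loss of beta-PEA calcium signal after compound pretreatment read as receptor desensitization; 0% = DMSO with beta-PEA at EC80 and 100% = DMSO alone without agonist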
# Ga16 nonsel ant = inhibition of ATP-evoked calcium response in CHO-Ga16 cells, counter-screen for TAAR1 agonist project, cell-based, fluorescence; inhibition, % at 3 µM; shares compounds with TAAR1 ag; AID 651952, 2012; CHO-Ga16 ATP-induced calcium, Fluo-8 fluorescence; 2,400 compounds, 39% hits;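 active means inhibition above the plate's mean compound inhibition plus 3 SD, computed per plate, cut at about 22% in these data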;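 further: 0% = EC80 ATP with DMSO and 100% = DMSO wells without ATP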
# * marks the source's active call; other numbers are inactive results; · = no result given.
SMILES,OXTR ag,V1R ag counter,OXTR potentiator,TAAR1 ag,TAAR1 antag,TAAR1 ag conf,Ga16 nonsel ag,TAAR1 desens,Ga16 nonsel ant
CC(=O)Nc1cccc(NC(=O)/C=C/c2ccc(S(=O)(=O)N3CCOCC3)cc2)c1,1,2,-2,2,2,·,·,·,·
CCOC(=O)CNC(=O)N(C)[C@H]1C[C@H]2c3[nH]c4c(-c5ccccc5)cccc4c3CCN2C(=O)[C@H]1[C@H](C)O,·,·,·,6,43,·,·,·,·
COC(=O)C1=C(C)N(Cc2ccccc2)C(=S)NC1c1ccc(Cl)cc1 (configuration not stated),·,·,·,0,21,·,·,·,·
CCCOc1ccc(OCCOCCN2CCc3ccccc3C2)cc1,2,1,-3,102*,43,77*,1,64*,2
COc1ccccc1Cn1c(C)c(C(=O)NCc2ccc(C#N)cc2)sc1=O,·,·,·,134*,94*,106*,69*,78*,45*
O=C(C(=O)N1CCc2ccccc2C1)c1cn(CC(=O)N2CCOCC2)c2ccccc12,-2,-1,-8,75*,-6,39*,5,-1,8
Cc1cc2nc(NCCCO)n(CC(=O)c3cc(C(C)(C)C)c(O)c(C(C)(C)C)c3)c2cc1C,4,-1,-10,49*,44,53*,30*,41,34*
Clc1ccc(OCCNCCc2ccccc2)cc1,8,4,-16,81*,11,92*,10,75*,17
CCOC(=O)c1c(S(=O)(=O)NCC2CCN(CCc3cccs3)CC2)c(C)n(C)c1C,-2,-1,-4,8,-21,·,·,·,·
O=C1NC(Cc2ccccc2)c2nc3cc(F)ccc3c(=O)n2-c2cc(Cl)ccc21 (configuration not stated),4,2,3,72*,24,50*,17*,14,12
CCCCc1c(-c2ccccc2OC)ncn1CCc1ccccc1,·,·,·,61*,34,77*,12*,66*,27*
C[C@@H]1ON(C)[C@H]2C[C@H]3c4cc(-c5ccccc5)ccc4CCN3C[C@@H]12,·,·,·,0,5,·,·,·,·
COc1cc(CNC2CCCC2)cc(Cl)c1OCc1ccc(F)cc1,13,11,-11,23,-2,·,·,·,·
COc1ccc(Cl)cc1Cn1c(C)c(C(=O)NCc2ccc(C#N)cc2)sc1=O,·,·,·,68*,76*,74*,37*,74*,50*
CCCCNC(=O)C1c2ccccc2OCC(=O)N1CC(F)(F)F (configuration not stated),·,·,·,1,-20,·,·,·,·
CC(C)(C)OC(=O)N1O[C@H]2C=C[C@@H]1C2,·,·,·,0,0,·,·,·,·
CCCCOCCCNC(=O)C[C@H]1C[C@@]2(C(=O)OC)C(=C[C@H](C(C)C)O[C@@H]2C2CC2)N(Cc2ccccc2)C1=O,·,·,·,-1,-9,·,·,·,·
COc1ccc(CCNC(=O)c2cccc([N+](=O)[O-])c2)cc1OC,1,-1,-6,1,-13,·,·,·,·
COC(=O)[C@@]12C[C@@H](CC(=O)NCCc3ccccc3OC)C(=O)N(Cc3ccc4c(c3)OCO4)C1=CCC(C)(C)C2,·,·,·,61*,51*,100*,0,58*,-1
O=C(NNC(=S)NC(=O)c1cccc([N+](=O)[O-])c1)c1ccc(Br)cc1,9,2,-9,99*,14,107*,81*,77*,44*
O=C(CC1CCCC1)N[C@H](C(=O)N1CCC[C@H]1C(=O)NCCc1ccccc1Cl)c1ccccc1,·,·,·,55*,53*,86*,7,79*,11
Cc1sc2ccc3sccc3c2[n+]1C,1,1,3,48*,13,14,8,11,10
COc1ccccc1CCn1cnc(-c2ccc(F)cc2)c1C(C)C,·,·,·,5,19,·,·,·,·
CCOc1ccc(/C=N/NC(=O)c2nnn(-c3nonc3N)c2-c2cccs2)cc1,35*,22*,-11,125*,70*,120*,91*,76*,46*
CCOC(=O)c1c(NC(=O)C(C)N2CCN(C(=O)c3ccco3)CC2)sc2c1CCCC2 (configuration not stated),2,3,-5,84*,87*,42*,37*,71*,59*
SMILES,OXTR ag,V1R ag counter,OXTR potentiator,TAAR1 ag,TAAR1 antag,TAAR1 ag conf,Ga16 nonsel ag,TAAR1 desens,Ga16 nonsel ant
CC(C)Cn1c(SCC(=O)N2CCc3ccccc3C2)nc(O)cc1=O,1,1,-7,·,·,·,4,·,2
CCOC(=O)c1c(C)[nH]c(C(=O)CN2C(=O)NC(CC)(c3ccccc3)C2=O)c1C (configuration not stated),14,9,-15,53*,20,34,12*,20,10
Cc1ccccc1-c1ccc2c(c1)[C@@H]1C[C@H](N(C)S(=O)(=O)c3ccc(Cl)cc3)[C@H]([C@H](C)O)CN1CC2,·,·,·,0,-43,·,·,·,·
CC1CCCN(CCC(=O)c2ccccc2)C1 (configuration not stated),·,·,·,72*,25,85*,4,40,5
CCOC(=O)N[C@H](C(=O)N1CCC[C@H]1C(=O)NCCc1ccccc1Cl)c1ccccc1,·,·,·,69*,64*,85*,2,83*,6
O=C(CSc1nn(-c2ccccc2)c(=S)s1)Nn1cnnc1,-1,0,-11,11,-13,·,·,·,·
